Measured values as given in ChEMBL document CHEMBL4699550, “Isolation of Picrotoxanes from Austrobuxus carunculatus Using Taxonomy-Based Molecular Networking” (J Nat Prod, 2020).
Calls of active or inactive are those of the source. The rule behind the calls is not given here.

What was measured:
[1] = test system: A549; experiment: Antiproliferative activity against human A549 cells assessed as reduction in cell viability at 1 uM after 72 hrs by CellTiter Glo assay; type: functional, cell-based
[2] = test system: HCT-116; experiment: Antiproliferative activity against human HCT-116 cells assessed as reduction in cell viability at 1 uM after 72 hrs by CellTiter Glo assay; type: functional, cell-based
[3] = test system: U-87 MG; experiment: Antiproliferative activity against human U87 cells assessed as reduction in cell viability at 1 uM after 72 hrs by CellTiter Glo assay; type: functional, cell-based; details: U-87MG ATCC
[4] = test system: U-87 MG; experiment: Antiproliferative activity against human U87 cells assessed as reduction in cell viability after 72 hrs by CellTiter Glo assay; type: functional, cell-based, U-87MG ATCC
In short: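 U87-MG glioblastoma cells (ATCC) grown in DMEM with 10% FCS and 1% L-glutamine at 37 °C under 5% CO2. Seeded at 3 × 10³ cells/well, cultured 24 h, then treated at 10 final concentrations serially diluted in medium; vehicle-treated controls. CellTiter-Glo luminescence read after 72 h. Triplicate runs; IC50 from four- or five-parameter logistic curves.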

[5] = test system: HCT-116; experiment: Antiproliferative activity against human HCT-116 cells assessed as reduction in cell viability after 72 hrs by CellTiter Glo assay; type: functional, cell-based; details: HCT-116, 72 h
In short: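 HCT-116 (ATCC) grown in McCoy's 5A with 10% FCS, 1% L-glutamine, 37 °C, 5% CO2. Seeded 3 × 10³ cells/well; after 24 h treated with 10 final concentrations by serial dilution in medium; vehicle controls; triplicate. Luminescent viability read-out after 72 h, reagent 15 min. IC50 from four- or five-parameter logistic fit of dose-response curves.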

[6] = test system: A549; experiment: Antiproliferative activity against human A549 cells assessed as reduction in cell viability after 72 hrs by CellTiter Glo assay; type: functional, cell-based; details: A549, 72 h
In short: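 A549 cells (ATCC) grown in RPMI 1640 with 10% FCS and 1% L-glutamine at 37 °C under 5% CO2. Seeded at 3 × 10³ cells/well and cultured 24 h, then given 10 final concentrations from serial dilution in medium; vehicle controls. After 72 h, viability read by CellTiter-Glo luminescence. Run in triplicate; IC50 from four- or five-parameter logistic fits.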

[7] = test system: HCT-116; experiment: Antiproliferative activity against human HCT-116 cells assessed as reduction in cell viability at 10 uM after 72 hrs by CellTiter Glo assay; type: functional, cell-based
[8] = test system: U-87 MG; experiment: Antiproliferative activity against human U87 cells assessed as reduction in cell viability at 10 uM after 72 hrs by CellTiter Glo assay; type: functional, cell-based; details: U-87MG ATCC
[9] = test system: A549; experiment: Antiproliferative activity against human A549 cells assessed as reduction in cell viability at 10 uM after 72 hrs by CellTiter Glo assay; type: functional, cell-based

SMILES: C=C(C)[C@@H]1[C@H]2OC(=O)[C@@H]1[C@]1(O)[C@H]3O[C@H]3[C@]3(C[C@H]([C@H](C)OC(=O)CCCCCCCCCCC)C(=O)O3)[C@]1(C)[C@@H]2O
- Activity [1]: inactive
- Activity [2]: inactive
- Activity [3]: inactive

SMILES: C=C(C)[C@@H]1[C@H]2OC(=O)[C@@H]1[C@]1(O)[C@H]3O[C@H]3[C@]3(C[C@@H]([C@H](C)OC(=O)CCCCCCCCC)C(=O)O3)[C@]1(C)[C@@H]2O
- Activity [1]: inactive
- Activity [2]: inactive
- Activity [3]: inactive

SMILES: COc1cccc2c1C(=O)c1c(O)c3c(c(O)c1C2=O)C[C@@](O)(C(=O)CO)C[C@@H]3O[C@H]1C[C@H](N)[C@H](O)[C@H](C)O1 [DOXORUBICIN]
- IC50 [4]: 99.6 µM
- IC50 [5]: 56.6 µM
- IC50 [6]: 90 µM

SMILES: C=C(C)[C@@H]1[C@H]2OC(=O)[C@@H]1[C@]1(O)[C@H]3O[C@H]3[C@]3(C[C@@H]([C@H](C)O)C(=O)O3)[C@]1(C)[C@@H]2OC(=O)CCCCCCCCCCC
- IC50 [4]: 0.7 µM
- Activity [7]: Active
- Activity [1]: inactive
- IC50 [6]: 5.8 µM
- Activity [8]: Active
- Activity [2]: inactive
- Activity [9]: Active
- Activity [3]: inactive

SMILES: CO[C@@H](C)[C@@]1(O)C[C@@]2(OC1=O)[C@@H]1O[C@@H]1[C@@]1(O)[C@H]3C(=O)O[C@H]([C@H]3C(C)C)[C@@H](O)[C@]12C
- Activity [1]: inactive
- Activity [2]: inactive
- Activity [3]: inactive

SMILES: C=C(C)[C@@H]1[C@H]2OC(=O)[C@@H]1[C@]1(O)[C@H]3O[C@H]3[C@]3(C[C@H]([C@H](C)OC(=O)CCCCCCCCCCCCC)C(=O)O3)[C@]1(C)[C@@H]2O
- Activity [1]: inactive
- Activity [2]: inactive
- Activity [3]: inactive

SMILES: C=C(C)[C@@H]1[C@H]2OC(=O)[C@@H]1[C@]1(O)[C@H]3O[C@H]3[C@]3(C[C@H]([C@H](C)OC(=O)CCCCCCCCC)C(=O)O3)[C@]1(C)[C@@H]2O
- Activity [1]: inactive
- Activity [2]: inactive
- Activity [3]: inactive

SMILES: C=C(C)[C@@H]1[C@H]2OC(=O)[C@@H]1[C@]1(O)[C@H]3O[C@H]3[C@]3(C[C@H]([C@H](C)OC(=O)CCCCCCCCCCCCCCC)C(=O)O3)[C@]1(C)[C@@H]2O
- Activity [1]: inactive
- Activity [2]: inactive
- Activity [3]: inactive

SMILES: C=C(C)[C@@H]1[C@H]2OC(=O)[C@@H]1[C@]1(O)[C@H]3O[C@H]3[C@]3(C[C@](O)([C@H](C)OC)C(=O)O3)[C@]1(C)[C@@H]2O
- Activity [1]: inactive
- Activity [2]: inactive
- Activity [3]: inactive

SMILES: C=C(C)[C@@H]1[C@H]2OC(=O)[C@@H]1[C@]1(O)[C@H]3O[C@H]3[C@]3(C/C(=C\C)C(=O)O3)[C@]1(C)[C@@H]2O
- Activity [1]: inactive
- Activity [2]: inactive
- Activity [3]: inactive

SMILES: C=C(C)[C@@H]1[C@H]2OC(=O)[C@@H]1[C@]1(O)[C@H]3O[C@H]3[C@]3(C[C@@H]([C@H](C)O)C(=O)O3)[C@]1(C)[C@@H]2O
- Activity [1]: inactive
- Activity [2]: inactive
- Activity [3]: inactive

SMILES: CCCCCCCCCC(=O)O[C@@H]1[C@@H]2OC(=O)[C@@H]([C@@H]2C(C)C)[C@]2(O)[C@H]3O[C@H]3[C@]3(C[C@](O)([C@H](C)OC)C(=O)O3)[C@]12C
- IC50 [4]: 0.7 µM
- Activity [7]: Active
- Activity [1]: inactive
- IC50 [6]: 5.8 µM
- Activity [8]: Active
- Activity [2]: inactive
- Activity [9]: Active
- Activity [3]: inactive

SMILES: C=C(C)[C@@H]1[C@H]2OC(=O)[C@@H]1[C@]1(O)[C@H]3O[C@H]3[C@]3(CO3)[C@]1(C)[C@@H]2O
- Activity [1]: inactive
- Activity [2]: inactive
- Activity [3]: inactive

SMILES: C=C(C)[C@@H]1[C@H]2OC(=O)[C@@H]1[C@]1(O)[C@H]3O[C@H]3[C@]3(CO3)[C@]1(C)[C@@H]2OC(=O)CCCCCCCCCCC
- Activity [7]: Active
- Activity [1]: inactive
- Activity [8]: Active
- Activity [2]: inactive
- Activity [9]: Active
- Activity [3]: inactive

SMILES: C=C(C)[C@@H]1[C@H]2OC(=O)[C@@H]1[C@]1(O)[C@H]3O[C@H]3[C@]3(C[C@@H]([C@H](C)OC(=O)CCCCCCCCCCC)C(=O)O3)[C@]1(C)[C@@H]2O
- Activity [1]: inactive
- Activity [2]: inactive
- Activity [3]: inactive
